According to ChEMBL document CHEMBL1135680, “Use of ab initio calculations to predict the biological potency of carboxylesterase inhibitors” (J Med Chem, 2002):

Molecular target: T1, Cocaine esterase (Homo sapiens, UniProt O00748)
T1 sequence (O00748 whole entry): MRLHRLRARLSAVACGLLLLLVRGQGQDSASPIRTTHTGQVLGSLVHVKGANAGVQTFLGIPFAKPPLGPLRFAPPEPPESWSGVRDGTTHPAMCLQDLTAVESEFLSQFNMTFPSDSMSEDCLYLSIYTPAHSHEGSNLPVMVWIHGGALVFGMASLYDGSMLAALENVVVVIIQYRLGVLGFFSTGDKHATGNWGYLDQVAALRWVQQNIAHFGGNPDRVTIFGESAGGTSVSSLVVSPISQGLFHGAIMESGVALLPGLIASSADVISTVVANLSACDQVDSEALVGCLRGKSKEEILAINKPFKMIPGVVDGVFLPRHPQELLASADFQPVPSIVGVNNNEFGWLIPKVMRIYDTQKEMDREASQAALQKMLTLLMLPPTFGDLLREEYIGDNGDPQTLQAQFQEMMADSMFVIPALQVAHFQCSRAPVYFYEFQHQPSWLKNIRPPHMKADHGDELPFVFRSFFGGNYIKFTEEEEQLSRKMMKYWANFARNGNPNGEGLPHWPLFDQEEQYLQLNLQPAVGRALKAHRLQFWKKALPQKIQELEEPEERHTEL
Assay: In vitro inhibition of carboxylesterase in human liver microsomes.
Design: species or system Microsome

| Compound | -Log IC50 |
| --- | --- |
| CCCCCCCCC(=O)CF | 3.85 |
| CCCCCC[Se](=O)CC(C)=O (stereo not given) | 5.69 |

The remaining lines, values ahead:

| -Log IC50 | Compound |
| --- | --- |
| 6.51 | CCCCCC[S+]([O-])CC(=O)C(F)(F)F (stereo not given) |
| 5.3 | CCCCCCCCC(=O)C(F)F |
| 5.36 | CCCCCCCCC(=O)C(F)(F)F |

Molecular target: T2, Acylcarnitine hydrolase (Mus musculus, UniProt Q91WG0)
T2 sequence (Q91WG0 whole entry): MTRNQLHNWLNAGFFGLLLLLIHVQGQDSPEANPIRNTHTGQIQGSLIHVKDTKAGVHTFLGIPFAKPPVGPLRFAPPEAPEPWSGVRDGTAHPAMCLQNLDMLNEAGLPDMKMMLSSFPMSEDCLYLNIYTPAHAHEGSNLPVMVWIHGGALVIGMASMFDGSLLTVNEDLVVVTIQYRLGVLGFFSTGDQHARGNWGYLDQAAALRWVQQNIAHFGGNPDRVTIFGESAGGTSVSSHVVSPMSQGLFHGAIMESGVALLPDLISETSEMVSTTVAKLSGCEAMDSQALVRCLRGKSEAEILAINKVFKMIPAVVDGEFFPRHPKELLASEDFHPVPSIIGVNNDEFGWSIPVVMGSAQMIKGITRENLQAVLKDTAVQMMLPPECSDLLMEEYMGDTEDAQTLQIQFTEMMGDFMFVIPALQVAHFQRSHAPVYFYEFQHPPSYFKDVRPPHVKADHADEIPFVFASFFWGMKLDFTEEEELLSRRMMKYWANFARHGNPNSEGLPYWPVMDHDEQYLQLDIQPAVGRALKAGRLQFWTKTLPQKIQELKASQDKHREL
Assay: Inhibition of carboxylesterase in murine liver microsomes.
Design: species or system Microsome
How it was run: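 Liver microsomes from male Swiss-Webster mice (differential centrifugation, 100000g pellets), solubilized in 1% n-octyl-β-D-glucopyranoside, then dialyzed 48 h at 4 °C to remove it; 0.88 μg protein per well. Assay in 0.1 M sodium phosphate pH 7.4 at 30 °C: 5 min inhibitor preincubation (ethanol ≤1%), 0.5 mM p-nitrophenyl acetate, 405 nm.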

| Compound | IC50 [µM] |
| --- | --- |
| CCCCCCCCC(=O)CF | 1780 |
| CCCCCCOCC(=O)C(F)(F)F | 0.12 |
| CCCCCC[Se]CC(=O)C(F)(F)F | 0.575 |
| CCCCCC[Se](=O)(=O)CC(C)=O | 112 |
| CCCCCC[Se]CC(C)=O | 302 |
| CCCCCCSCC(C)=O | 955 |
| CCCCCC/C=C/C(=O)C(F)(F)F | 14800 |
| CCCCCC[Se](=O)CC(=O)C(F)(F)F (stereo not given) | 0.000501 |
| CCCCCC[Se](=O)(=O)CC(=O)C(F)(F)F | 0.0132 |
| CCCCCCC#CC(=O)C(F)(F)F | 2040 |
| CCCCCC[Se](=O)CC(C)=O (stereo not given) | 15.8 |

Now from value to compound:

| IC50 [µM] | Compound |
| --- | --- |
| 0.447 | CCCCCC[S+]([O-])CC(=O)C(F)(F)F (stereo not given) |
| 479 | CCCCCCS(=O)(=O)CC(C)=O |
| 0.0126 | CCCCCCSCC(=O)C(F)(F)F |
| 0.162 | CCCCCCCC(F)(F)C(=O)C(F)(F)F |
| 427 | CCCCCCOCC(C)=O |
| 44.7 | CCCCCCCCC(=O)C(F)F |
| 0.447 | CCCCCCS(=O)(=O)CC(=O)C(F)(F)F |
| 0.0224 | CCCCCCNCC(=O)C(F)(F)F |
| 38 | CCCCCCCCC(=O)C(F)(F)F |

Molecular target: T3, Liver carboxylesterase (Sus scrofa, UniProt Q29550)
T3 sequence (Q29550 whole entry): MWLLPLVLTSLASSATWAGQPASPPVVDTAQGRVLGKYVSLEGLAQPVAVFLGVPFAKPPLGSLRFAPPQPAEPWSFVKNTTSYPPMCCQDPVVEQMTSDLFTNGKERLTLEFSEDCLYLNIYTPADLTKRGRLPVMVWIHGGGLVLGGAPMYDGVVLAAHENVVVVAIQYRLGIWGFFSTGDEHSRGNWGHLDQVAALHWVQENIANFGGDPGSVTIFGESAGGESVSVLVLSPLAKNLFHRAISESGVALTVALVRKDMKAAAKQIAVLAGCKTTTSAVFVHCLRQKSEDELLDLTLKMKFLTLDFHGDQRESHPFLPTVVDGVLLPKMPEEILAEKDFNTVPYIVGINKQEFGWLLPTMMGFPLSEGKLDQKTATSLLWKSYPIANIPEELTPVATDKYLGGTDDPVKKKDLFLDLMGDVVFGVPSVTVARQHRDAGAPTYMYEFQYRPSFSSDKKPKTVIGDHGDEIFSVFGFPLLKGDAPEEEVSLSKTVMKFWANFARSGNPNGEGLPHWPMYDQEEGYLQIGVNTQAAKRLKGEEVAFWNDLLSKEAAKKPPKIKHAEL
Assay: In vitro inhibition of porcine carboxylesterase.

| Compound | IC50 [µM] |
| --- | --- |
| CCCCCCCCC(=O)CF | 851 |
| CCCCCCOCC(=O)C(F)(F)F | 0.0437 |
| CCCCCC[Se]CC(=O)C(F)(F)F | 0.38 |
| CCCCCC[Se]CC(C)=O | 155 |
| CCCCCCSCC(C)=O | 977 |
| CCCCCC/C=C/C(=O)C(F)(F)F | 6460 |
| CCCCCC[Se](=O)CC(=O)C(F)(F)F (stereo not given) | 0.000457 |
| CCCCCC[Se](=O)(=O)CC(=O)C(F)(F)F | 0.0105 |
| CCCCCCC#CC(=O)C(F)(F)F | 955 |
| CCCCCC[Se](=O)CC(C)=O (stereo not given) | 9.33 |

Continued, values first:

| IC50 [µM] | Compound |
| --- | --- |
| 0.17 | CCCCCC[S+]([O-])CC(=O)C(F)(F)F (stereo not given) |
| 110 | CCCCCCS(=O)(=O)CC(C)=O |
| 67600 | CCCCCCCCC(C)=O [2-DECANONE] |
| 0.00832 | CCCCCCSCC(=O)C(F)(F)F |
| 0.115 | CCCCCCCC(F)(F)C(=O)C(F)(F)F |
| 257 | CCCCCCOCC(C)=O |
| 24.5 | CCCCCCCCC(=O)C(F)F |
| 0.676 | CCCCCCS(=O)(=O)CC(=O)C(F)(F)F |
| 0.017 | CCCCCCNCC(=O)C(F)(F)F |
| 21.4 | CCCCCCCCC(=O)C(F)(F)F |
